In the library only some 1.7% were active in any assay of this set; here they are far more common.
RanGTP-Impb inh – inhibitors of RanGTP-importin-beta interaction, primary screen, biochemical, FRET, CFP-Ran, YFP-importin-beta, homogeneous; inhibition, % (no concentration beside the values); AID 2216, 2009; 300,000 compounds, 1.1% hits; cell-free CFP-Ran/YFP-importin-beta FRET ratio; Ran GTPase (GTP-bound) - importin-beta complex;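 active = more than half of the replicate wells show a fall in the fluorescence ratio signal beyond about 16%, limit read from the data, passing the limit was not always enough; inconclusive = exactly half of the replicate wells pass the set limit; inactive = fewer than half of replicates pass the limit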
Rce1 inhib – yeast Rce1p protease inhibitors, primary screen, biochemical, fluorescence, cell-free homogeneous; CAAX prenyl protease 2 (Saccharomyces cerevisiae (strain ATCC 204508 / S288c)), Q03530; calls only; yeast membranes, quenched prenylated peptide cleavage fluorescence; AID 2563, 2010; 290,000 compounds, 0.27% hits;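 active = fall in fluorescence gain of 50% or more versus controls, with final raw signal at or below 3038400; inconclusive = same 50% fall but final raw signal above 3038400; inactive = fall in fluorescence gain under 50%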
Runt-SMMHC FRET – inhibitors of RUNX1 Runt–CBFb-SMMHC binding, primary screen, biochemical, FRET, Cerulean-Runt, Venus-CBFb-SMMHC, uHTS | 220,000 compounds, 0.74% hits | Cerulean-Runt/Venus-CBFb-SMMHC FRET ratio 530/480, 1 h | AID 1434, 2008 | inhibition, % at 20 µM;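 active = mean inhibition across duplicate retests at 20 µM reaching about 50%, limit read from the data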;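 also: inhibitors lower the FRET ratio by blocking Runt binding to CBFb-SMMHC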
Target sequence (Q01196 whole entry, looked up): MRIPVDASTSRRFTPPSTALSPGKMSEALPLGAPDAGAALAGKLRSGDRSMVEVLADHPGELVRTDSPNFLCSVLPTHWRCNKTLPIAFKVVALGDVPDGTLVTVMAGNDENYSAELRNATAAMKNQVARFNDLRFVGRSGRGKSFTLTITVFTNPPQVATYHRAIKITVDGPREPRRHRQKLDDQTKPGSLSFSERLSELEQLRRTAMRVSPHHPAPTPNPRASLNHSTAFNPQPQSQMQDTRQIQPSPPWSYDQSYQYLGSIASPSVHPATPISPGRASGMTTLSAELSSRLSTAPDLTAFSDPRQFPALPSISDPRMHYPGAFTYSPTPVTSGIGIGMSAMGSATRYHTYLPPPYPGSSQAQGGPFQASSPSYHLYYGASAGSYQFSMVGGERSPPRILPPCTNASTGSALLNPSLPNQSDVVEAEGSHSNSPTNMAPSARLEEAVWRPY
Target sequence (Q13951 whole entry, looked up): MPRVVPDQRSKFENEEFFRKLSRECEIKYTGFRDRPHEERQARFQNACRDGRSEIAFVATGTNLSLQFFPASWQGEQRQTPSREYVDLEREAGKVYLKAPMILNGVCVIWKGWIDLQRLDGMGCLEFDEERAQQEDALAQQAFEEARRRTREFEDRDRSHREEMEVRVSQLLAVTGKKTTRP
Runt-CBFb FRET – inhibitors of RUNX1 Runt–CBFb binding, primary screen, biochemical, FRET, Cerulean-Runt, Venus-CBFb, uHTS; Cerulean-Runt/Venus-CBFb FRET ratio 530/480, 1 h; inhibition, % at 20 µM; 220,000 compounds, 0.46% hits;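 active = inhibition over about 50% at 20 µM in the single-dose screen, limit read from the data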
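Reagent – Venus-CBFb binding partner, 100 nM · Assay system – Cerulean-tagged RUNX1 Runt domain (FRET donor) fusion protein · Input – 100 nM per protein · Incubation – two 1 h room-temperature incubations shielded from light · Measured by – FRET fluorescence · Medium – Tris buffer pH 7.5 with salts and BSA · Benchmarks – unlabeled CBFb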
Vif inh – HIV Vif self-association inhibitors, primary screen, imaging, HEK293T, single point | HEK293T cells, Vif self-association by quenched fluorescence, 24 h | 340,000 compounds, 0.35% hits | inhibition, % at 7.49 µM; in the data active = inhibition above about 50%, passing the limit was not always enough; inconclusive = no clear call, values can overlap the other calls; inactive = below about 31%
Of the large screens only hits and unclear results are named; the others gave an inactive call.

Cc1cc(=O)oc2cc(OC(=O)c3cncc(Br)c3)ccc12	Runt-SMMHC FRET 59.2
CCC(=O)N1CCN(c2cc(C)ccc2C)CC1	Vif inh 50
O=c1c(-c2ccccc2)coc2c(CN3CCCC3)c(O)ccc12	Rce1 inhib active
Cn1c(=N)c(S(=O)(=O)c2ccc(F)cc2)cc2c(=O)n3ccccc3nc21	Runt-SMMHC FRET 80.4, Runt-CBFb FRET 63.1 (no result: Vif inh)
Fc1cccc(NC(=S)NNc2c3ccccc3nc3ccccc23)c1	Runt-SMMHC FRET 87.0, Runt-CBFb FRET 88.0
N#Cc1c(NC(=O)C2CC(c3ccccc3Cl)=NO2)sc2c1CCC2 (stereo unspecified)	none
COc1ccc(C2=NN(C(=O)CCC(=O)O)C(c3cccs3)C2)cc1 (stereo unspecified)	Rce1 inhib active
COc1ccc(-c2cc(-c3nnc(COC(=O)c4ccncc4)o3)c3ccccc3n2)cc1OC	none
Cc1ccc(-c2nc3cccnc3s2)cc1NS(=O)(=O)c1cccs1	none
Cn1c(=O)c2c(SCCN3CCOCC3)nc(C3CCCC3)nc2n(C)c1=O	none
N#Cc1cc2c(=O)n3ccccc3nc2n(Cc2ccco2)c1=NC(=O)c1ccco1	RanGTP-Impb inh 56 (no result: Runt-SMMHC FRET)
CC12CN(S(=O)(=O)c3ccccc3)CC(C)(CN(S(=O)(=O)c3ccccc3)C1)C2	none
CCOC(=O)c1cc(-c2ccccc2)nc2nc(N3CCCCC3)sc12	none
COc1ccccc1-c1c(C)oc2c(CN3CCOCC3)c(O)ccc2c1=O	Rce1 inhib inconclusive (no result: Runt-SMMHC FRET, Runt-CBFb FRET)
Cc1nc2c(=O)oc3ccccc3c2n1-c1ccccc1	none
COc1ccc(S(=O)(=O)N(C)C[C@H]2OCc3cnnn3CCCC(=O)N([C@@H](C)CO)C[C@H]2C)cc1	none (no result: RanGTP-Impb inh, Rce1 inhib, Runt-SMMHC FRET, Runt-CBFb FRET)
CCOc1ccccc1Oc1c(C)oc2c(CN3CCN(CCO)CC3)c(O)ccc2c1=O	none
CCOC(=O)C1(Cc2ccc(OC)cc2)CCN(C(=O)c2csc(C)n2)CC1	none
Cc1ccc(C)c(OCC(=O)NCC(C)C)c1C	none
CCOC(=O)c1cc2c(=O)[nH]ccc2nc1C	Rce1 inhib active
Cc1ccc(S(=O)(=O)/C(C#N)=C/c2c(N3CCC(C(N)=O)CC3)nc3c(C)cccn3c2=O)cc1	none
O=C(NC1CCc2ccccc21)c1cc(COc2cncc(Cl)c2)on1 (stereo unspecified)	RanGTP-Impb inh inconclusive (no result: Runt-SMMHC FRET, Runt-CBFb FRET)
CC(C)C(=O)NC(=S)Nc1sc2c(c1C(N)=O)CCCC2	none
Cc1[nH]c(=O)n(C(C)C)c(=O)c1Br	none (no result: RanGTP-Impb inh, Rce1 inhib, Runt-SMMHC FRET, Runt-CBFb FRET)
CN(C)CCN(C(=O)c1ccc2ccccc2c1)c1nc2ccc(Br)cc2s1	Rce1 inhib active (no result: Runt-SMMHC FRET, Runt-CBFb FRET)
Cc1ccc(NC(=O)C(=O)NCCN2CCN(S(=O)(=O)c3ccccc3)CC2)cc1C	none
Cc1cccc(Cl)c1NC(=O)NCCCN1CCCCC1C (stereo unspecified)	none (no result: RanGTP-Impb inh, Rce1 inhib, Runt-SMMHC FRET, Runt-CBFb FRET)
COc1ccc2nc(N(CCN(C)C)C(=O)c3ccc4ccccc4c3)sc2c1	none (no result: Runt-SMMHC FRET, Runt-CBFb FRET)
COc1ccc(-n2c(SCc3ccc([N+](=O)[O-])cc3)nnc2-c2ccc(C)cc2)cc1	Rce1 inhib active
Cc1cccc(NS(=O)(=O)c2cc(C(=O)OCC(=O)Nc3cc(C)on3)ccc2C)c1	none
COc1ccc(-c2ccc(-c3noc(-c4ccccc4)n3)c(OC)n2)cc1	RanGTP-Impb inh 30 (no result: Vif inh)
Cc1ccc2nc(N(CCN(C)C)C(=O)c3ccc4ccccc4c3)sc2c1	Rce1 inhib active (no result: Runt-SMMHC FRET, Runt-CBFb FRET)
CC(NC(=O)Cc1ccsc1)c1ccc(F)cc1 (stereo unspecified)	none (no result: Rce1 inhib, Runt-SMMHC FRET, Runt-CBFb FRET)
Cc1nc(-c2nc(-c3c(C(=O)NNC(=O)c4ccc(Cl)cc4)noc3C)cs2)cs1	RanGTP-Impb inh 16.8
CCN(CC)CCCNc1cc(C)nc2cc(-c3cccs3)nn12	Rce1 inhib active (no result: Runt-SMMHC FRET, Runt-CBFb FRET)
CCCCCN(C(=O)CCC(=O)OCCOc1ccccc1Cl)c1c(N)n(CCCC)c(=O)[nH]c1=O	none (no result: Runt-SMMHC FRET, Runt-CBFb FRET)
COc1c2ccoc2nc2c(OC)cccc12	Rce1 inhib active

Compound activity as filed in PubChem.
